Data as given in ChEMBL document CHEMBL4680175, “Sulfonamide-based ring-fused analogues for CAN508 as novel carbonic anhydrase inhibitors endowed with antitumor activity: Design, synthesis, and in vitro biological evaluation” (Eur J Med Chem, 2020).

Key:
Format in all cases: functional
Details in all cases: read-out: GI
[1] = test system: HL-60(TB); experiment: Antitumor activity against human HL-60(TB) cells assessed as cell growth inhibition at 10 uM incubated for 48 hrs by sulforhodamine B assay
Summary of the method: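 Single-dose NCI-60-type screen of 57 human cancer cell lines at 10 μM under the NCI Drug Evaluation Branch protocol. Drugs exposed for 48 h; growth and viability read by sulforhodamine B assay. Data given as mean-graph percent growth of treated cells, expressed as percent growth inhibition.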

[2] = test system: OVCAR-4; experiment: Antitumor activity against human OVCAR-4 cells assessed as cell growth inhibition at 10 uM incubated for 48 hrs by sulforhodamine B assay
Summary of the method: (§1)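 NCI Drug Evaluation Branch protocol: primary single-dose screen at 10 μM across a 57-line human cancer panel. Drug exposure is 48 h. Cell growth and viability are read by sulforhodamine B assay. Data are given as a mean graph of percent growth of treated cells and reported as percentage growth inhibition (GI%).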

[3] = test system: SF-295; experiment: Antitumor activity against human SF295 cells assessed as cell growth inhibition at 10 uM incubated for 48 hrs by sulforhodamine B assay; summary of the method: as §1
[4] = test system: Malme-3M; experiment: Antitumor activity against human MALME-3M cells assessed as cell growth inhibition at 10 uM incubated for 48 hrs by sulforhodamine B assay; summary of the method: as §1
[5] = test system: ACHN; experiment: Antitumor activity against human ACHN cells assessed as cell growth inhibition at 10 uM incubated for 48 hrs by sulforhodamine B assay; summary of the method: as §1
[6] = test system: COLO 205; experiment: Antitumor activity against human COLO205 cells assessed as cell growth inhibition at 10 uM incubated for 48 hrs by sulforhodamine B assay; summary of the method: as §1
[7] = test system: SW-620; experiment: Antitumor activity against human SW620 cells assessed as cell growth inhibition at 10 uM incubated for 48 hrs by sulforhodamine B assay
Summary of the method: (§2)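 NCI one-dose screen: 57-cell-line panel exposed at 10 μM for 48 h, Drug Evaluation Branch protocol. Growth and viability read by sulforhodamine B; data given as percent growth inhibition from the mean-graph of percent growth of treated cells.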

[8] = test system: UACC-257; experiment: Antitumor activity against human UACC-257 cells assessed as cell growth inhibition at 10 uM incubated for 48 hrs by sulforhodamine B assay; summary of the method: as §2
[9] = test system: SK-OV-3; experiment: Antitumor activity against human SK-OV-3 cells assessed as cell growth inhibition at 10 uM incubated for 48 hrs by sulforhodamine B assay; summary of the method: as §1
[10] = test system: TK-10; experiment: Antitumor activity against human TK-10 cells assessed as cell growth inhibition at 10 uM incubated for 48 hrs by sulforhodamine B assay; summary of the method: as §2
[11] = test system: HCT-15; experiment: Antitumor activity against human HCT15 cells assessed as cell growth inhibition at 10 uM incubated for 48 hrs by sulforhodamine B assay; summary of the method: as §1
[12] = test system: SR; experiment: Antitumor activity against human SR cells assessed as cell growth inhibition at 10 uM incubated for 48 hrs by sulforhodamine B assay; summary of the method: as §2
[13] = test system: OVCAR-5; experiment: Antitumor activity against human OVCAR-5 cells assessed as cell growth inhibition at 10 uM incubated for 48 hrs by sulforhodamine B assay; summary of the method: as §1
[14] = test system: MDA-MB-435; experiment: Antitumor activity against human MDA-MB-435 cells assessed as cell growth inhibition at 10 uM incubated for 48 hrs by sulforhodamine B assay; summary of the method: as §1
[15] = test system: CAKI-1; experiment: Antitumor activity against human CAKI-1 cells assessed as cell growth inhibition at 10 uM incubated for 48 hrs by sulforhodamine B assay; summary of the method: as §1
[16] = test system: HCC 2998; experiment: Antitumor activity against human HCC2998 cells assessed as cell growth inhibition at 10 uM incubated for 48 hrs by sulforhodamine B assay; summary of the method: as §1
[17] = test system: Hs-578T; experiment: Antitumor activity against human HS 578T cells assessed as cell growth inhibition at 10 uM incubated for 48 hrs by sulforhodamine B assay; summary of the method: as §1
[18] = test system: SNB-19; experiment: Antitumor activity against human SNB-19 cells assessed as cell growth inhibition at 10 uM incubated for 48 hrs by sulforhodamine B assay; summary of the method: as §1
[19] = test system: HT-29; experiment: Antitumor activity against human HT-29 cells assessed as cell growth inhibition at 10 uM incubated for 48 hrs by sulforhodamine B assay; summary of the method: as §1
[20] = test system: A498; experiment: Antitumor activity against human A498 cells assessed as cell growth inhibition at 10 uM incubated for 48 hrs by sulforhodamine B assay; summary of the method: as §1
[21] = test system: A549; experiment: Antitumor activity against human A549/ATCC cells assessed as cell growth inhibition at 10 uM incubated for 48 hrs by sulforhodamine B assay; summary of the method: as §1
[22] = test system: EKVX; experiment: Antitumor activity against human EKVX cells assessed as cell growth inhibition at 10 uM incubated for 48 hrs by sulforhodamine B assay; summary of the method: as §1
[23] = test system: 786-0; experiment: Antitumor activity against human 786-0 cells assessed as cell growth inhibition at 10 uM incubated for 48 hrs by sulforhodamine B assay; summary of the method: as §1
[24] = test system: NCI-H23; experiment: Antitumor activity against human NCI-H23 cells assessed as cell growth inhibition at 10 uM incubated for 48 hrs by sulforhodamine B assay; summary of the method: as §1
[25] = test system: NCI-H460; experiment: Antitumor activity against human NCI-H460 cells assessed as cell growth inhibition at 10 uM incubated for 48 hrs by sulforhodamine B assay; summary of the method: as §1
[26] = test system: UACC-62; experiment: Antitumor activity against human UACC-62 cells assessed as cell growth inhibition at 10 uM incubated for 48 hrs by sulforhodamine B assay; summary of the method: as §2
[27] = test system: HOP-92; experiment: Antitumor activity against human HOP92 cells assessed as cell growth inhibition at 10 uM incubated for 48 hrs by sulforhodamine B assay; summary of the method: as §1
[28] = test system: SK-MEL-28; experiment: Antitumor activity against human SK-MEL-28 cells assessed as cell growth inhibition at 10 uM incubated for 48 hrs by sulforhodamine B assay; summary of the method: as §1
[29] = test system: M14; experiment: Antitumor activity against human M14 cells assessed as cell growth inhibition at 10 uM incubated for 48 hrs by sulforhodamine B assay; summary of the method: as §1

Compound	inhibition of growth at 10 µM [1]	inhibition of growth at 10 µM [2]	inhibition of growth at 10 µM [4]	inhibition of growth at 10 µM [5]	inhibition of growth at 10 µM [6]	inhibition of growth at 10 µM [7]	inhibition of growth at 10 µM [8]	inhibition of growth at 10 µM [9]	inhibition of growth at 10 µM [10]	inhibition of growth at 10 µM [11]	inhibition of growth at 10 µM [12]	inhibition of growth at 10 µM [13]	inhibition of growth at 10 µM [14]	inhibition of growth at 10 µM [15]	inhibition of growth at 10 µM [16]	inhibition of growth at 10 µM [17]	inhibition of growth at 10 µM [18]	inhibition of growth at 10 µM [19]	inhibition of growth at 10 µM [20]	inhibition of growth at 10 µM [21]	also measured
Cc1ccc(-c2cn3nc(N)c(/N=N/c4ccc(S(N)(=O)=O)cc4)c3[nH]2)cc1	47%	46%	63%	79%	24%	60%	20%	77%	53%	65%	63%	23%	52%	86%	40%	64%	24%	37%	87%	62%	inhibition of growth at 10 µM [3]: 29%; inhibition of growth at 10 µM [22]: 28%; inhibition of growth at 10 µM [23]: 60%; inhibition of growth at 10 µM [24]: 34%; inhibition of growth at 10 µM [25]: 67%; inhibition of growth at 10 µM [26]: 44%; inhibition of growth at 10 µM [27]: 35%; inhibition of growth at 10 µM [28]: 38%; inhibition of growth at 10 µM [29]: 60%
Nc1nn2cc(-c3ccccc3)[nH]c2c1/N=N/c1ccc(S(N)(=O)=O)cc1	72%	63%	74%	91%	55%	74%	31%	87%	52%	77%	87%	35%	71%	96%	54%	95%	40%	61%	92%	67%	inhibition of growth at 10 µM [3]: 52%; inhibition of growth at 10 µM [22]: 45%; inhibition of growth at 10 µM [23]: 72%; inhibition of growth at 10 µM [24]: 54%; inhibition of growth at 10 µM [25]: 80%; inhibition of growth at 10 µM [26]: 69%; inhibition of growth at 10 µM [27]: 74%; inhibition of growth at 10 µM [28]: 55%; inhibition of growth at 10 µM [29]: 69%
Nc1nn2cc(-c3ccc(Br)cc3)[nH]c2c1/N=N/c1ccc(S(N)(=O)=O)cc1	36%	43%	64%	76%	28%	48%	21%	82%	50%	63%	54%	24%	46%	82%	33%	54%	26%	34%	83%	51%	inhibition of growth at 10 µM [22]: 21%; inhibition of growth at 10 µM [23]: 56%; inhibition of growth at 10 µM [24]: 30%; inhibition of growth at 10 µM [25]: 62%; inhibition of growth at 10 µM [26]: 47%; inhibition of growth at 10 µM [27]: 29%; inhibition of growth at 10 µM [28]: 32%; inhibition of growth at 10 µM [29]: 61%
